Measured values pooled from the literature.
RPS6KA6: Ribosomal protein S6 kinase alpha-6 (RPS6KA6, Homo sapiens, UniProt Q9UK32)
RPS6KA6 C-terminal kinase domain: Ribosomal protein S6 kinase alpha-6, C-terminal kinase domain (RPS6KA6, Homo sapiens, UniProt Q9UK32)
RPS6KA6 N-terminal kinase domain: Ribosomal protein S6 kinase alpha-6, N-terminal kinase domain (RPS6KA6, Homo sapiens, UniProt Q9UK32)

Cc1ccc(C(=O)NCc2ccsc2)cc1C#Cc1cn(C(C)C)c2ncnc(N)c12
activity vs control (RPS6KA6; enzyme activity; inhibitor; 1 µM): 71%

CNC(=O)c1cc(Oc2ccc(NC(=O)Nc3ccc(Cl)c(C(F)(F)F)c3)cc2)ccn1
inhibition (RPS6KA6; enzyme activity; inhibitor; 10 µM): -16%

CO[C@H]1CC[C@H](CNc2ccc(S(=O)(=O)NC(=O)c3ccc(N4CCN(CC5=C(c6ccc(Cl)cc6)CC(C)(C)CC5)CC4)cc3Oc3cnc4[nH]ccc4c3)cc2[N+](=O)[O-])CC1
remaining binding (RPS6KA6 C-terminal kinase domain; cell-free assay; competition with immobilised ligand; 1 µM): 81%

CS(=O)(=O)CCNCc1ccc(-c2ccc3ncnc(Nc4ccc(OCc5cccc(F)c5)c(Cl)c4)c3c2)o1
remaining signal (RPS6KA6; cell-free assay; 0.5 µM): 108%

CS(=O)(=O)N1CCCC(NC(=O)[C@H](CCC2CCCCC2)NC(=O)c2ccc(CNc3ncnc4c3nnn4-c3ccccc3)cc2)C1 (stereo partly shown)
remaining binding (RPS6KA6 C-terminal kinase domain; cell-free assay; competition with immobilised ligand; 0.1 µM): 100%

CN1CC(Oc2cnc(C#N)cc2-c2ccn3nc(NC(=O)C4CC4)cc3c2)C1
inhibition (RPS6KA6; enzyme activity; inhibitor; 1 µM): -4%

CC1(C)NC(=O)c2[nH]c3c(Cl)c(Cl)ccc3c2C1C#N (stereo not shown)
ΔTm (RPS6KA6; thermal stability; DSF; 10 µM): 2.2 °C

CC/C(=N\NC(=O)C(C)Nc1ccccc1)c1ccc(O)c(C)c1O (stereo not shown)
inhibition (RPS6KA6; enzyme activity; inhibitor; 0.1 µM): 28.6%

CCN1CCC2(CC1)NC(=O)c1c(c3ccc(Cl)c(Cl)c3n1C)C2C#N (racemic)
ΔTm (RPS6KA6; thermal stability; DSF; 10 µM): 0 °C

Cc1cnc(NC2CCOCC2)nc1-n1cnc(C(=O)NC(CN)c2cc(F)cc(Cl)c2)c1 (stereo not shown)
remaining activity (RPS6KA6; enzyme activity; inhibitor; radiometric; 1 µM): 17%

Cc1ccc(C(=O)Nc2ccc(CN3CCN(C)CC3)c(C(F)(F)F)c2)cc1C#Cc1cnc2cccnn12
activity vs control (RPS6KA6; enzyme activity; inhibitor; 23.5 nM): 84%

Cn1c2c(Cl)c(Cl)ccc2c2cn[nH]c(=O)c21
ΔTm (RPS6KA6; thermal stability; DSF; 10 µM): 2 °C

CCOc1cc(-c2nncn2C)ccc1Nc1ncc2cc(C)nc(NCC(C)(C)C)c2n1
inhibition (RPS6KA6; enzyme activity; inhibitor; FRET; 1 µM): 24%

O=C(NS(=O)(=O)c1ccc(NCC2CCOCC2)c([N+](=O)[O-])c1)c1ccc(N2CCN(Cc3ccc(C(F)(F)F)cc3-c3ccc(Cl)cc3)CC2)cc1Oc1cnc2[nH]ccc2c1
remaining binding (RPS6KA6 N-terminal kinase domain; cell-free assay; competition with immobilised ligand; 1 µM): 100%

CCN(CC)CCNC(=O)c1c(C)[nH]c(/C=C2\C(=O)Nc3ccc(F)cc32)c1C
remaining signal (RPS6KA6; cell-free assay; 0.5 µM): 17.5%

Cn1cc(Cl)c2c(Oc3c(F)cc(Nc4cc(Cl)nc(N)n4)cc3F)ccnc21
remaining binding (RPS6KA6 C-terminal kinase domain; cell-free assay; competition with immobilised ligand; 0.1 µM): 100%

COc1cc2ncnc(Nc3ccc(Oc4ccccc4)c(C)c3C)c2cc1OC
inhibition (RPS6KA6; enzyme activity; inhibitor; 1 µM): 19%

CCCS(=O)(=O)Nc1ccc(F)c(C(=O)c2c[nH]c3ncc(-c4ccc(Cl)cc4)cc23)c1F
inhibition (RPS6KA6; enzyme activity; inhibitor; 1 µM): < 10%

CC(C)(C)c1nc(-c2cccc(NS(=O)(=O)c3c(F)cccc3F)c2F)c(-c2ccnc(N)n2)s1
remaining activity (RPS6KA6; enzyme activity; inhibitor; radiometric; 1 µM): 98%

Nc1ncnc2occ(-c3ccc(NC(=O)Nc4cc(C(F)(F)F)ccc4F)cc3)c12
remaining signal (RPS6KA6 N-terminal kinase domain; cell-free assay; inhibitor; 20 µM): 5.5%

O=C(Nc1cnn(-c2csc(C(=O)NC3COC3)c2)c1)Nc1c(F)cccc1Cl
remaining activity (RPS6KA6; enzyme activity; inhibitor; 5 µM): 92.2%

COc1ccc(COc2ccc(Cc3cnc(N)nc3N)cc2OC)cc1
remaining signal (RPS6KA6; cell-free assay; 0.5 µM): 101%

Cn1c2c(c3ccc(Cl)c(Cl)c31)C(C#N)C(C)(C)NC2=O (stereo not shown)
ΔTm (RPS6KA6; thermal stability; DSF; 10 µM): 2.6 °C

O=C(N1CCS(=O)(=O)CC1)N1C[C@H](c2ccc(OC(F)(F)F)cc2)C[C@H](c2nc(C3CC3)no2)C1
remaining binding (RPS6KA6 C-terminal kinase domain; cell-free assay; competition with immobilised ligand; 1 µM): 100%

N#CCCc1ccc2c(c1)-c1[nH]c3ccc([N+](=O)[O-])cc3c1CC(=O)N2
remaining signal (RPS6KA6; cell-free assay; 0.5 µM): 13.4%

COc1ccc2c(c1)O[C@H](c1ccc(OC)c(OC)c1)C[C@@H]2NC(=O)C1(c2ccc3c(c2)OC(F)(F)O3)CC1
remaining binding (RPS6KA6 C-terminal kinase domain; cell-free assay; competition with immobilised ligand; 1 µM): 91%

COc1cc(Cl)c(C(=O)N[C@@H](CN[C@H]2CC[C@@H](N)CC2)Cc2ccc(C#N)cc2)cc1-c1ccc(CN[C@H](C)c2ccc(C)cc2)o1
remaining activity (RPS6KA6; enzyme activity; inhibitor; 1 µM): 97%

Cn1nc(C(=O)NCc2ccc(C(=O)O)cc2)cc1-c1ccc2[nH]ccc2c1
remaining binding (RPS6KA6 N-terminal kinase domain; cell-free assay; competition with immobilised ligand; 0.1 µM): 86%

C[C@H]1CCN(c2nccc(-c3cnn4ncccc34)n2)C1
remaining binding (RPS6KA6 C-terminal kinase domain; binding; competition with immobilised ligand; 1 µM): 84%

C[C@@H]1CCN(C(=O)CC#N)C[C@@H]1N(C)c1ncnc2[nH]ccc12
remaining signal (RPS6KA6; cell-free assay; inhibitor; 0.5 µM): 98.1%

COc1ccc2cc(OCC3(C(=O)O)CN(C(=O)c4ccc(F)cc4)C3)ccc2c1
remaining binding (RPS6KA6 C-terminal kinase domain; cell-free assay; competition with immobilised ligand; 1 µM): 78%
